According to article PMC12502093 (RSC Advances, 2025):
≈ marks a conversion by molar mass, not a printed value.

How the values were obtained:
MCF7 cells = test: Neutral red uptake cytotoxicity assay, MCF7; type: cell-based, human; settings: for IC50: Homo sapiens, MCF7, 48 h, read-out: IC50 (μM) MCF7; for (SI) MCF7, selectivity index: SI = IC50 MDCK cell/IC50 MCF7 cell
Procedure, shortened: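 Neutral red uptake. Log-phase cells were grown in DMEM with 10% FBS at 37 °C, 5% CO2, at 10^4 cells/well. They were exposed 48 h to 12.5, 25, 50 and 100 μM test compound (DMSO final <0.2%), then given neutral red medium for 2 h and washed with DPBS. Dye was extracted with 1% acetic acid/50% ethanol and read at 450/630 nm. IC50 came from log concentration versus intensity, three runs averaged. SI = MDCK IC50 / MCF7 IC50.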

IL6 = test: qRT-PCR gene expression in MCF7 cells: IL6; type: cell-based, human; settings: compound at IC50, 48 h, relative to β-Actin, vs control
Procedure, shortened: (§1)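 MCF7 cells (3 × 10^4 per well) were treated 48 h with test compound. Total RNA was column-extracted and reverse-transcribed to first-strand cDNA. SYBR Green qPCR ran 95 °C 10 min, then 40 cycles of 95 °C 15 s, 60 °C 30 s, 72 °C 30 s. Expression was normalised to β-Actin by 2−ΔΔCT relative to untreated control. Data are mean ± SEM; Student's t-test, P < 0.05.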

JAK2 = test: qRT-PCR gene expression in MCF7 cells: JAK2; type: cell-based, human; settings: compound at IC50, 48 h, relative to β-Actin, vs control
Procedure, shortened: as §1

STAT3 [1] = test: qRT-PCR gene expression in MCF7 cells: STAT3; type: cell-based, human; settings: compound at IC50, 48 h, relative to β-Actin, vs control
Procedure, shortened: as §1

BCL2 = test: qRT-PCR gene expression in MCF7 cells: BCL2; type: cell-based, human; settings: compound at IC50, 48 h, relative to β-Actin, vs control
Procedure, shortened: as §1

c-MYC = test: qRT-PCR gene expression in MCF7 cells: c-MYC; type: cell-based, human; settings: compound at IC50, 48 h, relative to β-Actin, vs control
Procedure, shortened: as §1

S. aureus ATCC 25923 = test: Agar well diffusion test; type: cell-based; settings: AWDT; for Zone of inhibition, inhibition scale: S. aureus ATCC 25923; for Zone of inhibition: S. aureus ATCC 25923, average of triplicate
Procedure, shortened: (§2)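 Agar well diffusion. Test compounds were placed in wells on agar inoculated with the reference strain or isolate. After incubation, inhibition zone diameters were measured in mm with a caliper. Runs were in triplicate and the zone averaged. Scale: 0 = no inhibition; 0–6 mm (−); 7–11 mm (+); 12–14 mm (++); 15–17 mm (+++).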

C. albicans ATCC 10231 [2] = test: Agar well diffusion test; type: cell-based; settings: AWDT; for Zone of inhibition, inhibition scale: C. albicans ATCC 10231; for Zone of inhibition: C. albicans ATCC 10231, average of triplicate
A. flavus isolate = test: Agar well diffusion test; type: cell-based; settings: AWDT; for Zone of inhibition: average of triplicate
Procedure, shortened: as §2

STAT3 [3] = target: STAT3 (Homo sapiens, UniProt P40763); test: STAT3 tyrosine phosphorylation inhibition; type: biochemical; settings: STAT3 phosphorylation IC50 (μM) (mean ± SD), ELISA, eight dilutions 100-0.03 μM
Sequence of STAT3 (Homo sapiens, UniProt P40763) (P40763 whole entry, the tested form may be a part): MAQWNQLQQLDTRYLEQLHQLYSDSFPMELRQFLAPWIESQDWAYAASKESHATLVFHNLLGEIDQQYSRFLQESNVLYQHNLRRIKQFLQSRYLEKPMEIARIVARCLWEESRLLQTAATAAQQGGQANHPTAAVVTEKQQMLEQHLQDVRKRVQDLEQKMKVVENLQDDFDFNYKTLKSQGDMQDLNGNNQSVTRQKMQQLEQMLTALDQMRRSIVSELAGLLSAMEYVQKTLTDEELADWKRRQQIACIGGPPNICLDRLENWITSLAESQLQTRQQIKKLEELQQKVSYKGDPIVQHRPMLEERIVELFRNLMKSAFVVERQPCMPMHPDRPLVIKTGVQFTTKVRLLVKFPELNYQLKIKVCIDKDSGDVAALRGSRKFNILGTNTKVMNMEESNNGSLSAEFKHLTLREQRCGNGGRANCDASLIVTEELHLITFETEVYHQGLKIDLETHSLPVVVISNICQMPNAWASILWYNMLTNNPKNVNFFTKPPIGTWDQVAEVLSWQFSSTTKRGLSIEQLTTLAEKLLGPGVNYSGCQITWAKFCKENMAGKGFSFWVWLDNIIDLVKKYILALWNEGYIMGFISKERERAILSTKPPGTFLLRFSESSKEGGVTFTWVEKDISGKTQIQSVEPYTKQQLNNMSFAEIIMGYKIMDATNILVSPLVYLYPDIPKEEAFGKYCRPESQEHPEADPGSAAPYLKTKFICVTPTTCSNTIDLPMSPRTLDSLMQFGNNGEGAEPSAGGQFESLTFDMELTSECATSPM

E. coli O157 ATCC 700728 [4] = test: Agar well diffusion test; type: cell-based; settings: AWDT; for Zone of inhibition, inhibition scale: E. coli O157 ATCC 700728; for Zone of inhibition: E. coli O157 ATCC 700728, average of triplicate
Procedure, shortened: as §2

C. albicans ATCC 10231 [5] = test: Minimum inhibitory concentration, C. albicans; type: cell-based; settings: Candida albicans, ATCC10231, read-out: MIC (mg mL^−1)
Procedure, shortened: (§3)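 MIC was determined by a previously reported method for compounds selected from the well-diffusion screen and is expressed in mg mL−1. […] For C. albicans, 100 μL of negative cells went onto potato dextrose agar at 25 °C/72 h.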

BAX = test: qRT-PCR gene expression in MCF7 cells: BAX; type: cell-based, human; settings: compound at IC50, 48 h, relative to β-Actin, vs control
Procedure, shortened: as §1

Cyclin D1 = test: qRT-PCR gene expression in MCF7 cells: Cyclin D1; type: cell-based, human; settings: compound at IC50, 48 h, relative to β-Actin, vs control
Procedure, shortened: as §1

E. coli O157 ATCC 700728 [6] = test: Minimum inhibitory concentration, E. coli; type: cell-based; settings: Escherichia coli, ATCC700728, read-out: MIC (mg mL^−1)
Procedure, shortened: as §3

E. coli DNA gyrase = E. coli DNA gyrase (Escherichia coli, UniProt P0AES6); test: E. coli DNA gyrase supercoiling assay; type: biochemical
Procedure, shortened: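 Commercial kit assay of E. coli DNA gyrase supercoiling. Relaxed plasmid DNA is the substrate, and relaxed and supercoiled forms are separated by agarose gel electrophoresis. Test compounds were dissolved in DMSO and added at different concentrations to derive IC50.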

E. coli topoisomerase IV = E. coli topoisomerase IV (Escherichia coli, UniProt P20083); test: E. coli topoisomerase IV cleavage assay; type: biochemical
Sequence of E. coli topoisomerase IV (P20083 whole entry): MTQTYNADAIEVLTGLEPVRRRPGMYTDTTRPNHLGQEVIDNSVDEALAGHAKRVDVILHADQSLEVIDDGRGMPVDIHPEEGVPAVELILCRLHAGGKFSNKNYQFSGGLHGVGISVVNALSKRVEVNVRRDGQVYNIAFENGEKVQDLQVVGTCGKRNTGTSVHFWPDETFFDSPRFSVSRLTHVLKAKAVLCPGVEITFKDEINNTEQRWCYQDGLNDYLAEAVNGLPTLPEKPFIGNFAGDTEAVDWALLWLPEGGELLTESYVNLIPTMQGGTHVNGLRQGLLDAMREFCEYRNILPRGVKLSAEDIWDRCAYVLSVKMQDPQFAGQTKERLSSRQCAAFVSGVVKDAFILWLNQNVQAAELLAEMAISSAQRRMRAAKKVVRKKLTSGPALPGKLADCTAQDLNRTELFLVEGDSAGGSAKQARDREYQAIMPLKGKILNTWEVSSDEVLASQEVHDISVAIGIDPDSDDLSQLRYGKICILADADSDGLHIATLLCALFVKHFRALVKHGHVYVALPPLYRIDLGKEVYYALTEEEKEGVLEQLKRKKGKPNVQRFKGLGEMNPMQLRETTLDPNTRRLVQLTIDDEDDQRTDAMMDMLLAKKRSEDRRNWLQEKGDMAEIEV
Sequence of E. coli topoisomerase IV (P0AFI2 whole entry partner): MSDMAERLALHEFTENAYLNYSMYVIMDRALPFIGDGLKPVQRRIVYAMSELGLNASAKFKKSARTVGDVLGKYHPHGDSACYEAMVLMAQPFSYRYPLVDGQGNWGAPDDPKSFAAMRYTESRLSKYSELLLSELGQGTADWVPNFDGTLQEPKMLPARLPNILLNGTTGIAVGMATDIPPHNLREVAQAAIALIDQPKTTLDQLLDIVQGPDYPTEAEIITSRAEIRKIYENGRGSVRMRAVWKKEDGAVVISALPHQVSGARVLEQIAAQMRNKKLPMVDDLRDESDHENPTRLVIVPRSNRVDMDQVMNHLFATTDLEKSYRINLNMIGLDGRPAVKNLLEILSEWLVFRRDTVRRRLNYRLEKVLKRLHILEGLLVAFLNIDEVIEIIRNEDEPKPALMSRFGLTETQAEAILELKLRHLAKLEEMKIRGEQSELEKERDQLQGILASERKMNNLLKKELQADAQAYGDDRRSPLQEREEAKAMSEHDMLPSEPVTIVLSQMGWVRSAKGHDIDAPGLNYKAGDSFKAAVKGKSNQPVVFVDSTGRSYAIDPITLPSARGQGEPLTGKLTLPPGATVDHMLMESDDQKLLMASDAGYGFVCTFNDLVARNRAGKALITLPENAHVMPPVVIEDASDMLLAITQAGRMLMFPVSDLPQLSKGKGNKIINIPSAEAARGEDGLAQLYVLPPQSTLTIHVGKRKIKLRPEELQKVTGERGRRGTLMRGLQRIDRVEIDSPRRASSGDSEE

SMILES	IC50 (MCF7 cells) [µM]	(SI) MCF7, selectivity index (MCF7 cells)	IL6 gene expression level (IL6)	JAK2 gene expression level (JAK2)	STAT3 gene expression level (STAT3 [1])	BCL2 gene expression level (BCL2)	c-MYC gene expression level (c-MYC)	Zone of inhibition, inhibition scale (S. aureus ATCC 25923)	Zone of inhibition (S. aureus ATCC 25923) [mm]	Zone of inhibition, inhibition scale (C. albicans ATCC 10231 [2])	Zone of inhibition (C. albicans ATCC 10231 [2]) [mm]	Zone of inhibition, inhibition scale (A. flavus isolate)	Zone of inhibition (A. flavus isolate) [mm]	Zone of inhibition (E. coli O157 ATCC 700728 [4]) [mm]	MIC (C. albicans ATCC 10231 [5]) [mg/mL]	other results
CC(=O)c1ccc2cc(S(=O)(=O)Nc3ccccc3)ccc2c1 [Compound 5a, 6-Acetyl-N-phenylnaphthalene-2-sulfonamide]	42.1	2.15	significantly decreased	significantly decreased	significantly decreased	significantly decreased	significantly decreased	− (0–6 mm (−))	0	++ (12–14 mm (++))	12	− (0–6 mm (−))	0			IC50 (STAT3 [3]): 7.87 ± 0.74 µM
CC(=O)c1ccc2cc(S(=O)(=O)Nc3ccccc3Cl)ccc2c1 [Compound 5c, 6-Acetyl-N-(2-chlorophenyl)naphthalene-2-sulfonamide]								− (0–6 mm (−))	0	+++ (15–17 mm (+++))	16	− (0–6 mm (−))	0	12	20 (≈ 55.6 mM)	Zone of inhibition, inhibition scale (E. coli O157 ATCC 700728 [4]): ++ (12–14 mm (++))
CC(=O)c1ccc2cc(S(=O)(=O)Nc3cccc(Cl)c3)ccc2c1 [Compound 5d, 6-Acetyl-N-(3-chlorophenyl)naphthalene-2-sulfonamide]								− (0–6 mm (−))	0	+ (7–11 mm (+))	15	− (0–6 mm (−))	0	10	10 (≈ 27.8 mM)	
CC(=O)c1ccc2cc(S(=O)(=O)Nc3ccccc3C)ccc2c1 [Compound 5f, 6-Acetyl-N-(o-tolyl)naphthalene-2-sulfonamide]								− (0–6 mm (−))	0	+ (7–11 mm (+))	12	− (0–6 mm (−))	0	11		
COc1ccc(NS(=O)(=O)c2ccc3cc(C(C)=O)ccc3c2)cc1 [Compound 5g, 6-Acetyl-N-(4-methoxyphenyl)naphthalene-2-sulfonamide]								− (0–6 mm (−))	0	+ (7–11 mm (+))	10	− (0–6 mm (−))	0	12		Zone of inhibition, inhibition scale (E. coli O157 ATCC 700728 [4]): ++ (12–14 mm (++))
CC(=O)c1ccc2cc(S(=O)(=O)NCc3ccccc3)ccc2c1 [Compound 5h, 6-Acetyl-N-benzylnaphthalene-2-sulfonamide]								++ (12–14 mm (++))	14	+ (7–11 mm (+))	7	+ (7–11 mm (+))	10	10		
CC(=O)c1ccc2cc(S(=O)(=O)Nc3ccccn3)ccc2c1 [Compound 5i, 6-Acetyl-N-(pyridin-2-yl)naphthalene-2-sulfonamide]	41.6	2.13	significant decrease	significant decrease	significant decrease	significant decrease	significant decrease	− (0–6 mm (−))	0	+ (7–11 mm (+))	14	− (0–6 mm (−))	0	11	40 (≈ 123 mM)	BAX gene expression level (BAX): significant increase; Cyclin D1 gene expression level (Cyclin D1): significant decrease; IC50 (STAT3 [3]): 8.58 ± 0.9 µM
CC(=O)c1ccc2cc(S(=O)(=O)Nc3cccnc3)ccc2c1 [Compound 5j, 6-Acetyl-N-(pyridin-3-yl)naphthalene-2-sulfonamide]								− (0–6 mm (−))	0	+++ (15–17 mm (+++))	16	+ (7–11 mm (+))	7	16	10 (≈ 30.6 mM)	MIC (E. coli O157 ATCC 700728 [6]): 20 mg/mL (≈ 61.3 mM)
COc1cccc2c1C(=O)c1c(O)c3c(c(O)c1C2=O)C[C@@](O)(C(=O)CO)C[C@@H]3O[C@H]1C[C@H](N)[C@H](O)[C@H](C)O1 [Doxorubicin, reference compound]	22.8	3.07	significantly decreasing	significantly decreasing	significantly decreasing	significantly decreasing	significantly decreasing									BAX gene expression level (BAX): significantly raised; Cyclin D1 gene expression level (Cyclin D1): significantly decreasing
CCn1cc(C(=O)O)c(=O)c2cc(F)c(N3CCNCC3)cc21 [Nor, norfloxacin, reference compound]																IC50 (E. coli DNA gyrase): 11.1 µM; IC50 (E. coli topoisomerase IV): 25.8 µM
